The list is not random: actives were taken first. Their share in the collection is about 3.1%.
hERG protect: compounds protecting human hERG from proarrhythmic drug block | CHO-hERG, FluxOR thallium flux, dofetilide IC70 present | Q12809 | activation (rescue from dofetilide block), less the hit threshold, % at 10 µM | AID 1511 | 310,000 compounds, 0.51% hits;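 active means activation above the mean of controls blocked by dofetilide plus 5 SD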;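 further: thallium influx through hERG after potassium depolarization seen as dye fluorescence rise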
KCNK9 block: inhibitors of human KCNK9 two-pore domain potassium channel; Q9NPC2; HEK293 KCNK9, FluxOR thallium flux fluorescence; active compounds read low; B-score at 10 µM; 310,000 compounds, 1.2% hits;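 active means ratio B-score over 3 SD below the library mean, with starting fluorescence within 5 SD of its mean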;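 further: negative B-score means less thallium flux so channel inhibition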
KCNQ1 block: human KCNQ1 channel inhibition; P51787; CHO-K1 KCNQ1, FluxOR thallium flux fluorescence; active compounds read high; B-score at 10 µM; 310,000 compounds, 1.3% hits; AID 2642;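 active means compounds whose thallium flux B-score, printed positive for inhibition, exceeds three library SD while starting fluorescence stays within three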;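 further: channel opened by potassium depolarization with thallium stimulus after 20 min compound exposure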
KCNQ1 act: potentiates or activates the human KCNQ1 potassium channel. 310,000 compounds, 0.35% hits. B-score at 10 µM. P51787. AID 2648. CHO-K1 KCNQ1, thallium flux FluxOR fluorescence; active compounds read high;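 active means fluorescence ratio B-score, a plate-corrected score, at least three library SD, with initial intensity B-score within 5 SD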
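Assay system: CHO-K1 cells stably expressing KCNQ1; Medium: assay buffer with matched DMSO; Also added: K+/Tl+ depolarizing stimulus; Dosing: single dose; Timing: dye 90 min, compound 20 min, room temperature; Measured by: kinetic FluxOR thallium fluorescence, 10-s 1-Hz baseline, 110-s post-stimulus read; Read-out: peak-minus-minimum fluorescence over initial fluorescence, negative-control normalized, B-scored.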
KCNK3 block: human KCNK3 channel inhibition, primary screen; O14649; CHO-KCNK3 thallium flux, FluxOR fluorescence; active compounds read low; B-score at 10 µM; 340,000 compounds, 0.84% hits; AID 602410;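 active means B-score under library mean minus 4 SD, starting fluorescence ratio at most library mean plus 5 SD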;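 further: more negative B-score means stronger inhibition of thallium flux through KCNK3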
KCNQ1 block val: confirmation of human KCNQ1 potassium channel inhibitors. AID 588353. inhibition, % at 10 µM. KCNQ1 cell line, FluxOR thallium flux fluorescence. shares compounds with KCNQ1 block. 1,600 compounds, 93% hits;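 active means primary screen active, with duplicate mean exceeding buffer control mean plus 3 SD of buffer wells, cut at about 28% in these data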
CHO Tl flux: counter-screen for KCNQ1 inhibitors: effect in parental CHO cells; shares compounds with KCNQ1 block; parental CHO-K1, FluxOR thallium flux fluorescence ratio; active compounds read low; zero means no signal rise above baseline; fluorescence ratio (Tl flux) at 10 µM; 1,600 compounds, 21% hits;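 active means mean of duplicate thallium-flux fluorescence ratios in parental host cells more than 5 SD below the buffer control mean, cut at about 0.38 in these data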;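 further: ratio is peak minus minimum fluorescence divided by baseline fluorescence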
KCNQ1 APC inh: confirmation of human KCNQ1 potassium channel inhibitors by electrophysiology | shares compounds with KCNQ1 block | KCNQ1-CHO cells, automated patch clamp current | calls only at 10 µM | 490 compounds, 20% hits;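 active means KCNQ1 current drop exceeding 3 SD of negative control wells, seen in both duplicate runs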;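 further: steady state current during a 2 s step from -80 to +40 mV; negative values mean current inhibition and positive values mean potentiation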
KCNQ2 inh: selectivity of KCNQ1 inhibitors: inhibition of rat KCNQ2 channel. shares compounds with KCNQ1 block. inhibition, % at 10 µM. AID 651746. KCNQ2 cells, FluxOR thallium flux fluorescence. 1,600 compounds, 71% hits;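 active means mean percent inhibition of the KCNQ2 thallium signal more than 5 SD above the buffer-only control wells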;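 further: KCNQ2 expressed in CHO cells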
Target sequence (O88943 whole entry, looked up): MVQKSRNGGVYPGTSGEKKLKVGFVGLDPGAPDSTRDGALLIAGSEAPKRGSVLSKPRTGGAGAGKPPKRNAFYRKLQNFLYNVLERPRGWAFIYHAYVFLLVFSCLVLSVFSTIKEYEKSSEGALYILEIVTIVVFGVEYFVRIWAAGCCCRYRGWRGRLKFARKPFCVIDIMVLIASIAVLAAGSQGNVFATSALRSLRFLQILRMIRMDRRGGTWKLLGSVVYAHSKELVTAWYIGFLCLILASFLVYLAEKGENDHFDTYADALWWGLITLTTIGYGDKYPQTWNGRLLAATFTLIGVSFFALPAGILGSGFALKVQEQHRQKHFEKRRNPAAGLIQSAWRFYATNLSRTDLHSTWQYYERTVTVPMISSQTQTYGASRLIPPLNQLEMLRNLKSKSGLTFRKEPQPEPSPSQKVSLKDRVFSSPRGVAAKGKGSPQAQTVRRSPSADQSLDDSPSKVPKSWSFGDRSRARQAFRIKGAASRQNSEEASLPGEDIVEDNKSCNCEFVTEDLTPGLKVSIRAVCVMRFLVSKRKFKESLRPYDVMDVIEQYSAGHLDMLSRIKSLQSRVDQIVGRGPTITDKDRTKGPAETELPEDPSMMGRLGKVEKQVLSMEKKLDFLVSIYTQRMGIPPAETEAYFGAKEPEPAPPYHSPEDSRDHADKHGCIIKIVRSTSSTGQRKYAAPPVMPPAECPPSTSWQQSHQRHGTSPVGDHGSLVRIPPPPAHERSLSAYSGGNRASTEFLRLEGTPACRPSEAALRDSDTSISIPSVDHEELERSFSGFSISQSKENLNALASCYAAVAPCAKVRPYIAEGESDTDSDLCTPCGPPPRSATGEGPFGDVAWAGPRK
KCNQ1-KCNE1 inh: human KCNQ1/KCNE1 inhibition in KCNQ1 specificity screen. KCNQ1/KCNE1 cells, FluxOR thallium flux fluorescence. inhibition, % at 10 µM. 1,600 compounds, 77% hits. shares compounds with KCNQ1 block;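 active means mean percent inhibition of duplicate wells above the buffer-only control mean plus 3 SD of those controls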
Each line names hits and unclear results; the compound was inactive in the other large screens (follow-up assays come after a bar, where shown).

Nc1ncnc(Nc2ccccc2Oc2ccccc2)n1	none (no result: hERG protect, KCNK9 block, KCNQ1 block, KCNQ1 act)
O=C(NCCOc1ccc(F)cc1)c1ccccc1SCc1ccccc1	KCNQ1 block 7 | KCNQ1 block val 102.0 | CHO Tl flux inactive | KCNQ1 APC inh active | KCNQ2 inh 106.0% | KCNQ1-KCNE1 inh 169.0%
O=C(CSc1cn[nH]n1)Nc1cccc(C(=O)O)c1	none
Cc1ccc(NC(=S)Nc2ccc(OC(F)F)c(Cl)c2)cc1F	KCNQ1 block 14 | KCNQ1 block val 88.5 | CHO Tl flux inactive | KCNQ1 APC inh inactive | KCNQ2 inh inactive | KCNQ1-KCNE1 inh inactive
CCc1ccccc1N1CCN(S(=O)(=O)c2cc(OC)ccc2OC)CC1	KCNQ1 block 6 | KCNQ1 block val 106.0 | CHO Tl flux inactive | KCNQ1 APC inh active | KCNQ2 inh 94.7% | KCNQ1-KCNE1 inh 142.0%
CS(=O)(=O)N(Cc1cccc(CN(C(C(=O)O)c2ccccc2)S(C)(=O)=O)c1)C(C(=O)O)c1ccccc1 (stereo not given)	none
O=C(COC(=O)Cc1ccc(Br)cc1)NC1CC1	none (no result: hERG protect, KCNK9 block, KCNQ1 block, KCNQ1 act)
CCn1c(C(=O)N2CCCC(C(=O)NCCc3ccc(C)cc3)C2)cc2sccc21 (stereo not given)	none (no result: hERG protect, KCNK9 block, KCNQ1 block, KCNQ1 act)
O=C1C2Sc3[nH]c(=O)sc3C(c3ccccc3)C2C(=O)N1c1ccc(Cl)cc1 (stereo not given)	none (no result: hERG protect, KCNK9 block, KCNQ1 block, KCNQ1 act)
O=[N+]([O-])c1ccc(N2N=C(c3ccccc3)CC2c2ccccc2O)cc1 (stereo not given)	none
Nc1ccc2nc3c(=O)n(C4CCCCC4)c(=O)[nH]c3nc2c1	KCNQ1 block 24 | KCNQ1 block val active | CHO Tl flux 0.102 | KCNQ2 inh inactive | KCNQ1-KCNE1 inh inactive
Cc1ccc(S(=O)(=O)NCC(c2ccco2)N2CCc3ccccc3C2)cc1 (stereo not given)	none
CCOC(=O)Cc1c(Sc2ccccc2)c2ccccc2n1C	KCNK9 block -8.03, KCNQ1 block 7 | KCNQ1 block val 93.5 | CHO Tl flux inactive | KCNQ1 APC inh inactive | KCNQ2 inh 88.0% | KCNQ1-KCNE1 inh 114.5%
Cc1ccc(NC(=O)c2ncn(CCCNCc3ccccc3)n2)cc1C	none (no result: hERG protect, KCNK9 block, KCNQ1 block, KCNQ1 act)
COc1ccc(N(CC(=O)NCCSCc2ccccc2Cl)S(C)(=O)=O)cc1Cl	none
Cc1ccc(S(=O)(=O)N2CCN(c3ccccc3)CC2)s1	none (no result: hERG protect, KCNK9 block, KCNQ1 block, KCNQ1 act)
O=C(NNC(=S)NC1CCCCC1)c1ccccc1Br	none
Cc1ccc(CN(CC(=O)NCCc2ccccc2)C(=O)c2csnn2)cc1	none
N#C/C(=C\c1coc2ccc(O)cc2c1=O)C(=O)Nc1nc2ccccc2s1	KCNQ1 block 26 | KCNQ1 block val active | CHO Tl flux 0.131 | KCNQ2 inh inactive | KCNQ1-KCNE1 inh inactive
CC(=O)NC(=S)Nc1ccc(S(=O)(=O)N(C)Cc2ccccc2)cc1	none
Cc1[nH]c2ccccc2c1C(=O)COc1ccccc1	KCNQ1 block 7 | KCNQ1 block val inactive | CHO Tl flux inactive | KCNQ2 inh 63.3% | KCNQ1-KCNE1 inh 40.0%
CC(C)C(=O)NC(=S)Nc1ccc(S(=O)(=O)N(C)Cc2ccccc2)cc1	KCNQ1 block 11 | KCNQ1 block val 117.0 | CHO Tl flux inactive | KCNQ1 APC inh inactive | KCNQ2 inh 104.0% | KCNQ1-KCNE1 inh 195.5%
O=c1[nH]c(=O)n(-c2ccc(F)cc2)c2c1C(C(F)(F)F)(C(F)(F)F)N=C(c1ccc(F)cc1)N2	KCNQ1 block 6 | KCNQ1 block val 57.0 | CHO Tl flux inactive | KCNQ2 inh 64.3% | KCNQ1-KCNE1 inh inactive
O=C(CN1CCOCC1)Nc1nc(-c2ccc(Cl)cc2)cs1	KCNQ1 block 6 | KCNQ1 block val 55.5 | CHO Tl flux inactive | KCNQ2 inh inactive | KCNQ1-KCNE1 inh 60.5%
CC(C)(C)c1csc(NC(=O)Cc2ccc(S(=O)(=O)N3CCOCC3)s2)n1	KCNQ1 block 9 | KCNQ1 block val 72.0 | CHO Tl flux inactive | KCNQ2 inh inactive | KCNQ1-KCNE1 inh 96.0%
CC(=O)c1cccc(S(=O)(=O)N2CCC(c3nc4ccccc4[nH]3)CC2)c1	none
CCOc1ccc(N=C2NC(=O)S/C2=C\c2ccc(N(C)C)cc2)cc1	KCNQ1 block 10 | KCNQ1 block val 181.0 | CHO Tl flux inactive | KCNQ2 inh inactive | KCNQ1-KCNE1 inh inactive
Cc1ccc(NC(=O)Nc2nnc(-c3ccncc3)s2)cc1C	KCNQ1 block 11 | KCNQ1 block val 105.0 | CHO Tl flux inactive | KCNQ1 APC inh inactive | KCNQ2 inh inactive | KCNQ1-KCNE1 inh 57.0%
Cc1ccccc1OCC(=O)Nc1ccccc1-c1ccccc1	KCNQ1 block 6 | KCNQ1 block val 128.0 | CHO Tl flux inactive | KCNQ1 APC inh inactive | KCNQ2 inh 113.7% | KCNQ1-KCNE1 inh 177.5%
COc1cc(/C=C/c2nnc3c4ccccc4ncn23)cc(OC)c1OC	KCNQ1 block 6 | KCNQ1 block val 44.0 | CHO Tl flux inactive | KCNQ2 inh 59.7% | KCNQ1-KCNE1 inh 34.0%
CCOC(=O)C1=C(C)N(C)C(C)=C(C(=O)OCC)C1c1ccc(C(=O)OC)cc1	KCNQ1 block 6 | KCNQ1 block val 105.5 | CHO Tl flux 0.303 | KCNQ2 inh 114.7% | KCNQ1-KCNE1 inh 151.0%
N#Cc1c(C(F)(F)F)cc(-c2ccc(F)cc2)[nH]c1=O	KCNQ1 block 11 | KCNQ1 block val 39.5 | CHO Tl flux inactive | KCNQ2 inh inactive | KCNQ1-KCNE1 inh inactive
CC(=O)c1c(C)n(CC(=O)NCc2ccco2)c2ccccc12	KCNQ1 block 10 | KCNQ1 block val 33.0 | CHO Tl flux inactive | KCNQ2 inh inactive | KCNQ1-KCNE1 inh 50.0%
COc1ccccc1C1CCN(Cc2ccc(Cl)cc2Cl)CC1	none
COc1ccc(C(F)(F)F)cc1N/C=C\c1nnnn1-c1ccccc1	KCNQ1 block 9 | KCNQ1 block val 98.5 | CHO Tl flux inactive | KCNQ1 APC inh inactive | KCNQ2 inh 64.0% | KCNQ1-KCNE1 inh 79.0%
O=C(OCC(=O)N1CCCc2ccccc21)c1ccc(F)c(S(=O)(=O)N2CCOCC2)c1	none
CCOC(=O)c1c(NC(=O)c2ccccc2C)sc2c1CC(C)(C)OC2	KCNQ1 block 7 | KCNQ1 block val 86.0 | CHO Tl flux inactive | KCNQ2 inh 91.7% | KCNQ1-KCNE1 inh 150.5%
CC1CCCc2sc3nc(NCc4ccco4)n4ncnc4c3c21 (stereo not given)	KCNQ1 block 8 | KCNQ1 block val 101.5 | CHO Tl flux inactive | KCNQ1 APC inh inactive | KCNQ2 inh 84.3% | KCNQ1-KCNE1 inh 146.5%
